# Assay outcomes (PubChem)
# A selection: hits, their analogues and other compounds. The true share with any hit is near 3.8%.
# KCNK3 block = human KCNK3 channel inhibition, primary screen. B-score at 10 µM. AID 602410. 340,000 tested, 0.84% active. CHO-KCNK3 thallium flux, FluxOR fluorescence; stronger effect = lower value. O14649;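 active = B-score under library mean minus 4 SD, starting fluorescence ratio at most library mean plus 5 SD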;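 also: more negative B-score means stronger inhibition of thallium flux through KCNK3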
# Kir21 block = inhibitors of mouse Kir2.1 inward-rectifier potassium channel; P35561; AID 1672; HEK293-Kir2.1, FluxOR thallium flux fluorescence; stronger effect = lower value; 310,000 tested, 0.85% active; B-score at 10 µM;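 active = fluorescence ratio B-score at or below minus 3 SD of library scores, with starting-brightness B-score within 2 SD, cut at about -4.2 in these data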;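 also: channel flux triggered by added potassium and thallium sulfate stimulus; B-score of peak minus minimum fluorescence over baseline after thallium stimulus; more negative B-score means stronger Kir2.1 block with less thallium influx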
# Target sequence (P35561 whole entry, looked up): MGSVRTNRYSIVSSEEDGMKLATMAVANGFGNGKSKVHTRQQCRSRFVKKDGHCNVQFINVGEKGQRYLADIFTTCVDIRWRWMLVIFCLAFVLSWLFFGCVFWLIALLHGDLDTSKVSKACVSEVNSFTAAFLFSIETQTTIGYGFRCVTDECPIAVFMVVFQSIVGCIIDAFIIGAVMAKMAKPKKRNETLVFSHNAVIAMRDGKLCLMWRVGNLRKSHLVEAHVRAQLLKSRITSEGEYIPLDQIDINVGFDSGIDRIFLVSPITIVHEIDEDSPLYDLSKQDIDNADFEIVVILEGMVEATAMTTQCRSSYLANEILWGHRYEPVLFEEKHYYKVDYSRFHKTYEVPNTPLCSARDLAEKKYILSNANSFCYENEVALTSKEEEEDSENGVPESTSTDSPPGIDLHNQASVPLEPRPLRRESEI
# KCNQ1 block = inhibitors of human KCNQ1 potassium channel; P51787; CHO-K1 KCNQ1, FluxOR thallium flux fluorescence; stronger effect = higher value; B-score at 10 µM; 310,000 tested, 1.3% active; AID 2642;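 active = compounds whose thallium flux B-score, printed positive for inhibition, exceeds three library SD while starting fluorescence stays within three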;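 also: channel opened by potassium depolarization with thallium stimulus after 20 min compound exposure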
# hERG rescue = compounds protecting human hERG from proarrhythmic drug block. Q12809. AID 1511. CHO-hERG, FluxOR thallium flux, dofetilide IC70 present. 310,000 tested, 0.51% active. activation (rescue from dofetilide block), less the hit threshold, % at 10 µM;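 active = activation above the mean of controls blocked by dofetilide plus 5 SD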;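 also: thallium influx through hERG after potassium depolarization seen as dye fluorescence rise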
# KCNQ1 pot = potentiators or activators of human KCNQ1 potassium channel; P51787; 310,000 tested, 0.35% active; AID 2648; CHO-K1 KCNQ1, thallium flux FluxOR fluorescence; stronger effect = higher value; B-score at 10 µM;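 active = fluorescence ratio B-score, a plate-corrected score, at least three library SD, with initial intensity B-score within 5 SD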
#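 assay system = CHO-K1 cells stably expressing KCNQ1 | medium = assay buffer, equal DMSO in all wells | timing = 37 °C overnight plating, 90-min dark dye load, 20-min compound pretreatment | measured by = kinetic FluxOR thallium fluorescence, 10-s 1-Hz baseline, 110-s post-stimulus read | measure = fluorescence change relative to baseline, converted to B score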
# KCNK9 block = human KCNK9 channel inhibition. B-score at 10 µM. 310,000 tested, 1.2% active. HEK293 KCNK9, FluxOR thallium flux fluorescence; stronger effect = lower value. Q9NPC2;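 active = ratio B-score over 3 SD below the library mean, with starting fluorescence within 5 SD of its mean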;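 also: negative B-score means less thallium flux so channel inhibition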
# Active calls of the source: *; i = inactive; · = no result given.
SMILES,KCNK3 block,Kir21 block,KCNQ1 block,hERG rescue,KCNQ1 pot,KCNK9 block
COCCSc1nnc(NC(=O)c2ccc(OC)c([N+](=O)[O-])c2)s1,i,-0.4,i,0.2,i,i
Cc1ccc(N2C(=O)N(CC(=O)Nc3ccc(C)c(C)c3)C(=O)C2C)cc1 (configuration not stated),i,-0.21,i,-6.8,i,i
CCOc1ccc(-c2c(C)sc3nc[nH]c(=O)c23)cc1,i,0.32,i,-12.1,i,i
O=C(C1=C[C@@H](c2ccc(C(F)(F)F)cc2)C[C@@H](OCCCCO)O1)N1CCN(Cc2ccccc2)CC1,i,-1.04,i,-12.2,i,i
O=C(NCCN1CCN(c2ccccc2)CC1)Nc1ccccc1Br,i,0.76,i,-5.2,i,i
COc1ccc(C)cc1Nc1nc(N)c2ccccc2n1,i,-4.87*,i,-8.2,i,i
CCCn1c(SCC(=O)c2c(C)[nH]c(C)c2C(=O)OCC)nc2ccccc21,i,-4.27*,i,-15.8,i,i
COC(=O)C1=CN(CCCN2CCCC2=O)C=C(C(=O)OC)C1c1cccs1,i,-0.63,i,-7.9,i,i
COc1cc2c(cc1NC(=O)CSc1nnc(COc3ccc(Cl)cc3)n1C)oc1ccccc12,i,0.63,i,-5.7,11*,i
COc1cc(NC(=O)COc2ccc(Cl)cc2)ccc1-c1cc2ccccc2oc1=O,i,0.37,i,-11.4,i,i
CC1CN(C(=O)COC(=O)c2cccc(S(=O)(=O)N3CCc4ccccc43)c2)CC(C)O1 (configuration not stated),i,·,·,·,·,·
CCOC(=O)c1sc(NC(=O)c2ccc(OC)cc2)nc1C,i,-0.25,i,-9.8,i,i
Oc1ccccc1CNc1cccc2cccnc12,i,-1.21,i,-8.6,i,-7.29*
O=C(c1cn(-c2ccccc2)nc1-c1cccs1)N1CCN(c2ccccn2)CC1,i,1.51,i,-10.6,i,i
C[C@H](NC(=O)c1ccco1)C(=O)OCC(=O)N1CC(=O)Nc2ccccc21,i,·,·,·,·,·
O=c1ccccn1Cc1c(F)cccc1Cl,i,-0.89,i,5.2*,i,i
Cn1c(CC(=O)Nc2ccccc2F)nnc1SCC(=O)Nc1ccccc1Br,i,-0.88,i,-10.1,i,i
CCc1ccccc1NC(=S)NCCSc1ccc(Cl)cc1,i,0.45,i,-15.8,i,i
Cc1ccc(C2C(C#N)=C(N)OC3=C2C(=O)CC(C)(C)C3)s1 (configuration not stated),i,-1.11,i,-1.9,9*,i
COc1ccc(C2CC(c3ccc([N+](=O)[O-])cc3)=NN2C(=O)c2ccccc2)cc1OC (configuration not stated),i,0.29,i,-4.4,i,-7.04*
CCC(C)C(NC(=O)c1ccccc1)C(=O)Nc1ccc(S(=O)(=O)Nc2cc(C)nc(C)n2)cc1 (configuration not stated),i,·,·,·,·,·
O=C1c2cccc3c([N+](=O)[O-])ccc(c23)C(=O)N1O,i,-3.41,8*,-23.0,i,i
O=C(Cn1c(=O)oc2cc(S(=O)(=O)N3CCc4ccccc43)ccc21)NC1CCCC1,i,-0.25,i,1.2,i,-8.76*
Cc1oc(C)c2c(=O)ccc3c(c12)OC(N)=C(C#N)C3c1ccc(F)cc1 (configuration not stated),i,-0.01,8*,-6.5,i,i
CSc1ccc(CN2C(=O)NC3(CCCCC3)C2=O)cc1,i,-0.95,i,-0.5,i,i
SMILES,KCNK3 block,Kir21 block,KCNQ1 block,hERG rescue,KCNQ1 pot,KCNK9 block
Cc1cc(N2CCN(c3ccccc3Cl)CC2)n2cc(-c3ccccc3)nc2n1,i,1.95,i,-18.3,i,-12.3*
O=C(c1ccccc1)c1ccc2nc(-c3ccco3)c(-c3ccco3)nc2c1,i,-0.79,9*,-17.1,i,i
C=C(C(=O)c1ccccc1)C(C)C(=C)C(=O)c1ccccc1,i,-4.38*,i,-4.6,i,i
CC(=O)N1c2ccc(S(=O)(=O)NCC3CCC(C(=O)NC4CCCCC4)CC3)cc2CC1C (configuration not stated),i,-0.13,i,-4.5,i,i
Cc1ccc(C(C#N)c2ccc3c(C(F)(F)F)cc(C(F)(F)F)nc3n2)cc1 (configuration not stated),i,0.57,i,10.3*,43*,i
Cc1cccc(NC(=O)Nc2ccc(S(N)(=O)=O)cc2)c1,i,-1.96,i,-9.9,i,i
CCCN(Cc1nnc(-c2ccccc2Cl)o1)C(=O)c1oc2ccccc2c1C,i,0.04,6*,-14.1,i,i
Cc1cccc(C)c1NC(=S)N(CCCN1CCOCC1)Cc1cccnc1,i,-0.2,i,3.6,i,i
CC1CCC(NC(=O)CN2C(=O)c3ccccc3S2(=O)=O)CC1 (configuration not stated),i,·,·,·,·,·
C(=N\Nc1nc(N2CCCCCC2)nc(N2CCCCCC2)n1)/c1ccccc1,i,-0.12,i,-2.3,i,i
CCc1cc(=O)n2[nH]c(-c3ccccc3)c(-c3ccccc3)c2n1,i,0.39,i,-9.6,i,i
C/C(=N\Nc1nc2c(s1)CCCC2)c1ccc(Cl)cc1,i,0.02,6*,-6.4,i,i
NC(=O)C[n+]1cccc(CNC(=O)c2ccc(OC(F)F)cc2)c1,i,-0.07,i,4.6*,i,i
O=C(Nc1ccc(Cl)c([N+](=O)[O-])c1)C(Sc1ccccc1)c1ccccc1 (configuration not stated),i,1.37,11*,-17.1,i,i
O=C(NCc1ccc(OC(F)(F)F)cc1)C12CN(Cc3ccccc3)CC1C(c1cccc([N+](=O)[O-])c1)=NO2 (configuration not stated),i,0.25,i,-5.7,i,i
Fc1ccccc1-c1nc(-c2ccc(Cl)cc2)no1,i,-1.6,i,-10.2,i,i
O=C(CSc1nnc(-c2cccnc2)n1Cc1ccco1)c1ccc(Br)cc1,i,-5.94*,i,-22.4,i,i
Cc1ccc(C(C)C)c(OCc2n[nH]c(=S)o2)c1,i,0.24,i,-2.3,8*,i
COc1ccc2c(c1OC)C(=O)OC2Nc1nc(-c2ccc(-c3ccccc3)cc2)cs1 (configuration not stated),i,1.52,i,-13.8,i,-7.07*
O=C(Nc1cc([N+](=O)[O-])ccc1Cl)C(Sc1ccccc1)c1ccccc1 (configuration not stated),i,-2.71,i,-7.8,i,-7.08*
Cc1cccc(NC(=O)C2CCN(C(=O)c3ccc(Cl)cc3)CC2)n1,i,-0.9,i,-12.7,i,i
N#C/C(=C\c1ccc(N2CCOCC2)o1)C(=O)Nc1ccc(O)cc1,i,-5.4,7*,-25.4,i,i
CCCn1ncc(CN2CCC(Oc3ccc(C(=O)N4CCCC4)cc3)CC2)c1C,i,0.22,i,-7.8,i,i
O=C(NC(=S)N1CCN(c2ccc(Cl)cc2[N+](=O)[O-])CC1)c1cccs1,i,-0.51,i,6.3*,20*,i
COc1ccc(C(=O)OCC(=O)NC(C)CCc2ccccc2)c(OC)c1 (configuration not stated),i,-1.81,i,-8.2,i,i
COc1ccc(C(=O)COC(=O)C2CCN(c3ccc(C(F)(F)F)cn3)CC2)c(OC)c1,i,·,·,·,·,·
